The source made the active and inactive calls. No cut-off for these calls is given here.
Tests used:
[1] = tested on: Leishmania donovani; assay: Antileishmanial activity against Leishmania donovani HU3 amastigote forms infected in CD-1 mouse macrophages at 10 uM after 2 to 3 days by Giemsa staining based microscopic method relative to control; assay type: functional
[2] = tested on: KB; assay: Cytotoxicity against human KB cells after 72 hrs by Alamar blue assay; assay type: cell-based
Outline: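 Human nasopharyngeal carcinoma KB cells were grown in RPMI 1640 with 10% heat-inactivated foetal calf serum at 37°C and 5% CO2. Monolayers were exposed to compounds for 72 h. Alamar Blue was then added for 2-4 h and fluorescence read at 530/580 nm. IC50 was derived by sigmoidal regression from the mean of two independent triplicate experiments.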

[3] = tested on: Trypanosoma brucei rhodesiense; assay: Antitrypanosomal activity against Trypanosoma brucei rhodesiense STIB900 after 72 hrs by Alamar blue assay; assay type: functional; conditions: STIB900, 72 h
Outline: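 T. b. rhodesiense STIB 900 bloodstream forms (1 x 10³ per well) incubated with 3-fold serial drug dilutions from DMSO stocks (20 mM) diluted in medium, 37°C, 5% CO2, 72 h, in triplicate. Drug-free controls and medium-only blanks were included. Alamar Blue was then added for 2-4 h and fluorescence read at ex 530/em 580 nm. IC50 is the mean of two independent experiments.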

[4] = Selectivity index, ratio of IC50 for human KB cells to IC50 for Trypanosoma brucei rhodesiense STIB900; assay type: toxicity; conditions: read-out: Ratio IC50
Outline: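 SI is calculated as the KB-cell IC50 divided by the T. b. rhodesiense STIB900 IC50.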

[5] = tested on: Leishmania donovani; assay: Antileishmanial activity against Leishmania donovani HU3 amastigote forms infected in CD-1 mouse macrophages at 30 uM after 2 to 3 days by Giemsa staining based microscopic method relative to control; assay type: functional

| IC50 [3] [µM] | SMILES | Activity [1] | IC50 [2] [µM] | selectivity ratio [4] | inhibition at 30 µM [5] [%] |
| --- | --- | --- | --- | --- | --- |
| 12.2 | O=C(CC(CC(=O)c1cccc(Br)c1)c1cccnc1)c1cccc(Br)c1 | inactive | 181 | 15 | – |
| 0.72 | O=C(/C=C/c1cccnc1)c1ccc(F)c(F)c1 | inactive | 20.7 | 29 | – |
| 0.94 | COc1ccc(C(=O)/C=C/c2cccnc2)cc1 | inactive | 21.7 | 23 | – |
| 0.34 | O=C(/C=C/c1cccnc1)c1ccc(Br)cc1 | inactive | 7.9 | 23 | 11.6 |
| 0.98 | COc1ccc(C(=O)/C=C/c2cccnc2)cc1OC | inactive | 22.8 | 24 | – |
| 0.4 | O=C(/C=C/c1ccccn1)c1cccc(Br)c1 | inactive | 14.7 | 37 | – |
| 37.8 | O=C(/C=C/c1cccnc1)c1ccccc1Br | inactive | > 300 | > 8 | – |
| 0.41 | COc1cccc(C(=O)/C=C/c2cccnc2)c1 | inactive | 2.3 | 6 | – |
| – | COc1cc([C@@H]2c3cc4c(cc3[C@H](O)[C@H]3COC(=O)[C@H]23)OCO4)cc(OC)c1OC [PODOFILOX] | – | 0.058 | – | – |
| 4.83 | O=C(/C=C/c1cccnc1)c1ccc2c(c1)OCO2 | inactive | 59.4 | 12 | – |
| 0.29 | O=C(/C=C/c1cccnc1)c1cccc(Br)c1 | inactive | 13.5 | 47 | 39.7 |
| 0.69 | O=C(/C=C/c1cccc(Br)c1)c1cccnc1 | inactive | 43.7 | 63 | – |
| 0.72 | O=C(/C=C/c1cccnc1)c1ccccc1 | inactive | 7.7 | 11 | – |
| 0.62 | O=C(/C=C/c1cccnc1)c1cccc(Cl)c1 | inactive | 12.7 | 21 | 2.7 |
| 1.15 | O=C(/C=C/c1cccnc1)c1cccc(O)c1 | inactive | 21.7 | 19 | – |
| 1.02 | O=C(/C=C/c1cccnc1)c1cccnc1 | inactive | 17 | 17 | – |
| 0.65 | O=C(/C=C/c1ccncc1)c1cccc(Br)c1 | inactive | 23.7 | 36 | – |
| 1.14 | COc1ccccc1C(=O)/C=C/c1cccnc1 | inactive | 22.7 | 20 | – |
| 0.96 | O=C(/C=C/c1ccccc1)c1cccc(Br)c1 | inactive | 18.4 | 19 | 13.8 |

Reference: ChEMBL document CHEMBL4004846, “Synthesis and antitrypanosomal activities of novel pyridylchalcones” (Eur J Med Chem, 2017)
